inhibition, IC50 and Activity data for 27 compounds are collected here from ChEMBL document CHEMBL1131578, “Design of a new class of orally active fibrinogen receptor antagonists” (J Med Chem, 1998).

Residues, ends and D or L forms follow the SMILES beside them. A value given as a limit tells only on which side of the number the result lay.

By inhibition is commonly meant the change of the read-out against control, counted positive when it falls. Low readings indicate a weak effect, high ones a strong effect. One may read the IC50 as the midpoint of a concentration-inhibition curve. Low values mean greater potency, high ones weaker potency.

Series [1] addresses T1, Integrin alpha-IIb/beta-3 (Homo sapiens, UniProt P05106+P08514). Kind of series: Percent inhibition of ex vivo platelet aggregation after 6 hours of administration. The format is functional, organism-based. As to conditions: concentration not given here. The procedure, abridged: (§1)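 Mongrel dogs of either sex dosed by intragastric gavage, compound dissolved in deionized water. Citrated venous blood drawn 10 min predose and at 1, 3, 6, 12 and 24 h. PRP adjusted to 300 000 platelets/μL, stirred at 37 °C, primed with epinephrine 1 μM, then ADP 10 μM added. Light-transmission slope read in duplicate, expressed as % decrease versus predose PRP. Mean of at least two dogs per dose.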

In series [2] the target is T1, Integrin alpha-IIb/beta-3. Kind of series: Percent inhibition of ex vivo platelet aggregation after 1 hour of administration. The format is functional, organism-based. Conditions: concentration not given here. The procedure, abridged: as §1
In series [3] the target is T1, Integrin alpha-IIb/beta-3. Kind of series: Ability to inhibit the aggregation of fixed human platelets. The series is classed as functional. The procedure, abridged: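 Human gel-filtered platelets activated with α-thrombin 1 U/mL (final) for 2 min at room temperature, then thrombin inhibitor 20 μM, fixed in 0.5% paraformaldehyde for 30 min, washed and resuspended at 2×10^8 cells/mL in Tyrode's-HSA. Compound preincubated 1 min with the suspension. Rate relative to no-antagonist control; IC50 calculated.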
Target sequence in this assay (P05106 27-788 limits assumed): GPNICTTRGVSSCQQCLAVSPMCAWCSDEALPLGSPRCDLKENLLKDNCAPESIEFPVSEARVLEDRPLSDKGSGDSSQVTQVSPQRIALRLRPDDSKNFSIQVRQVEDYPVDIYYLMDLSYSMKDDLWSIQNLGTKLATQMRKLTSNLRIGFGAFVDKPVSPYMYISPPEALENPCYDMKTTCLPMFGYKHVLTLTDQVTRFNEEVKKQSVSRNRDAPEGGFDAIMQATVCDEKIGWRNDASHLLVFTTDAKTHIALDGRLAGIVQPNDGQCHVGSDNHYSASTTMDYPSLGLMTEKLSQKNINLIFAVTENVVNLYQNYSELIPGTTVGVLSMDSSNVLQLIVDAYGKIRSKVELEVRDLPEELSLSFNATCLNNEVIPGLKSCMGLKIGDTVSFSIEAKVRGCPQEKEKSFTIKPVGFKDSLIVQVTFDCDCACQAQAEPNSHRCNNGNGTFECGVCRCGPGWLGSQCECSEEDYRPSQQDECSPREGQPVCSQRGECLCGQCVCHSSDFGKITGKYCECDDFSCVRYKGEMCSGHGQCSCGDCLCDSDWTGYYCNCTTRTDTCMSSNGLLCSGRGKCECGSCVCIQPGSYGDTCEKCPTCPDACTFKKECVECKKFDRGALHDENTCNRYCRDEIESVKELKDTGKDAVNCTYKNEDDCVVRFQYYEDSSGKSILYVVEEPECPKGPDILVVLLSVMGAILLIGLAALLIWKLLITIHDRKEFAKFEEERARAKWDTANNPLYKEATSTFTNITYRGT
Target sequence in this assay (P08514 32-887 limits assumed): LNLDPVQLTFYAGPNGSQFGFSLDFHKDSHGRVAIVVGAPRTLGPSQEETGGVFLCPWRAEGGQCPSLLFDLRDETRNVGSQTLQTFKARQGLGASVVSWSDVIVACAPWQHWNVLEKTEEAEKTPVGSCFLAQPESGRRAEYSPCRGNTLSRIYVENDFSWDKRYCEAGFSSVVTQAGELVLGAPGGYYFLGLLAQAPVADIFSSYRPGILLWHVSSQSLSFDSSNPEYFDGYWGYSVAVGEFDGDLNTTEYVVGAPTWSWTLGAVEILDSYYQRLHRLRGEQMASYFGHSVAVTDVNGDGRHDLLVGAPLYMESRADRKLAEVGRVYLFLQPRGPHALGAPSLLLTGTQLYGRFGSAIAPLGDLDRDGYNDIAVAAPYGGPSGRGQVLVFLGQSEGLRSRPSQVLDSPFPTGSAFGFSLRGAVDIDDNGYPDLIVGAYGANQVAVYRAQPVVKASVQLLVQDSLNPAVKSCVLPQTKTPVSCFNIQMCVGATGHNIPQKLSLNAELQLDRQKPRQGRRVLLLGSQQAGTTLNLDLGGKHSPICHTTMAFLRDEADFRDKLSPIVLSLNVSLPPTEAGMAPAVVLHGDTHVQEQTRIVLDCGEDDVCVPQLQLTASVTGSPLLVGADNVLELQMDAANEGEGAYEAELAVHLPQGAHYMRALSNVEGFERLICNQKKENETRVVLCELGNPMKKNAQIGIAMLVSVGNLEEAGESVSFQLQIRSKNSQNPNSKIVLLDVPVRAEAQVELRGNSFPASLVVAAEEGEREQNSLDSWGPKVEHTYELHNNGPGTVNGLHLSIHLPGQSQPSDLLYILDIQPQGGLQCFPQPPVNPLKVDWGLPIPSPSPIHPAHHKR
Target sequence in this assay (P08514 891-1039 limits assumed): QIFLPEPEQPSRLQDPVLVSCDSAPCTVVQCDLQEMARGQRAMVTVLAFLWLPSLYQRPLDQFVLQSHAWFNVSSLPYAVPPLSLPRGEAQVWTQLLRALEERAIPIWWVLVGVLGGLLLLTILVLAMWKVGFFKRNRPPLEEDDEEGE

The target of series [4] is T1, Integrin alpha-IIb/beta-3. Nature of the series: Inhibition of radiolabeled fibrinogen binding to activated human platelets. The series is classed as functional. The procedure, abridged:
(§2)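 Washed human platelets at 1×10^8/mL in Tyrode's buffer, run in duplicate. Inhibitor and labelled fibrinogen added before agonist, either TRAP (SFLLRN-NH2) 100 μM or ADP 10 μM. Incubated 30 min at room temperature, spun through a 20% sucrose cushion, pellet γ-counted. IC50 determined.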
Target sequence in this assay (P05106 27-788 limits assumed): as the sequence (P05106 27-788 limits assumed) above
Target sequence in this assay (P08514 32-887 limits assumed): as the sequence (P08514 32-887 limits assumed) above
Target sequence in this assay (P08514 891-1039 limits assumed): as the sequence (P08514 891-1039 limits assumed) above

Series [5] has as its target T1, Integrin alpha-IIb/beta-3. Nature of the series: Percent inhibition of ex vivo platelet aggregation after 3 hours of administration. As to conditions: concentration not given here. The series is classed as functional, organism-based. A digest of the protocol: as §1
Series [6] concerns the target T1, Integrin alpha-IIb/beta-3. Kind of series: Inhibition of ex vivo platelet aggregation after 3 hr treatment. The series is classed as functional. Conditions: concentration not given here. The procedure, abridged:
as §1

Series [7] deals with T1, Integrin alpha-IIb/beta-3. Kind of series: Inhibition of ex vivo platelet aggregation after 1 hr treatment. The series is classed as functional. As to conditions: concentration not given here. A digest of the protocol:
as §1

For series [8], the target named is T1, Integrin alpha-IIb/beta-3. Nature of the series: Inhibition of ex vivo platelet aggregation after 6 hr treatment. The format is functional. Conditions: concentration not given here. The procedure, abridged:
as §1

Series [9] addresses Integrin alpha-V/beta-3 (Homo sapiens). Nature of the series: Inhibition of HUVEC adhesion to vitronectin-coated plates.
Series [10] shares this target. Kind of series: Inhibition of HUVEC adhesion to fibronectin-coated plates.
For series [11], the target named is T1, Integrin alpha-IIb/beta-3. Nature of the series: Inhibition of radiolabeled fibrinogen binding to activated human platelets. The series is classed as functional. A digest of the protocol: as §2
Target sequence in this assay (P05106 27-788 limits assumed): as the sequence (P05106 27-788 limits assumed) above
Target sequence in this assay (P08514 32-887 limits assumed): as the sequence (P08514 32-887 limits assumed) above
Target sequence in this assay (P08514 891-1039 limits assumed): as the sequence (P08514 891-1039 limits assumed) above
Series [12] deals with Integrin alpha-V/beta-3 (Homo sapiens). Kind of series: Inhibition of HUVEC adhesion to fibrinogen-coated plates.
Series [13] is described as follows: Compound was evaluated for the rate of degradation by Carboxypeptidase A. The series is classed as ADME. A digest of the protocol: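 Bovine pancreatic carboxypeptidase A diluted in 5% LiCl, activity checked with hippuryl-L-phenylalanine. Substrate made up at 1.0 mM in 0.05 M Tris with 1.0 M NaCl, pH 7.5, then combined with enzyme (2.0 units total). Incubated 60 min at room temperature, with hydrolysis followed by HPLC every 9 min. Rate of hydrolysis normalized to 1 unit of enzyme.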

Consider `CCN(CC(=O)N[C@@H](CC(=O)O)C(=O)N[C@H](C(=O)O)C(C)C)C(=O)CCCC1CCNCC1`, for which the figures for the inhibition in [1], in [2] and in series [5] were 20%, 80% and 66%, respectively. For the same compound, the IC50 in series [3] turned out to be 0.027 µM; in [4], 0.008 µM.
In the case of `CCN(CC(=O)N[C@@H](CC(=O)O)C(=O)N[C@H](C(=O)O)C(C)C)C(=O)CCCCN=C(N)N`, the inhibition in [6] is 0%; in [7] it was 23%; in series [8], 0%.
In series [3], `CCN(CC(=O)N[C@@H](CC(=O)O)C(=O)N[C@@H](CCCC1CCCCC1)C(=O)O)C(=O)CCCC1CCNCC1` yielded an IC50 of 0.053 µM.
Compound `CCN(CC(=O)N[C@@H](CC(=O)O)C(=O)N[C@H](C(=O)O)C(C)C)C(=O)CCCCC1CCNCC1` came in with an IC50 in [3] of 0.21 µM.
For `CCN(CC(=O)N[C@@H](CC(=O)O)C(=O)N[C@H](C(=O)O)C(C)C)C(=O)CCC1CCNCC1`, in series [3], the IC50 came out at 0.77 µM.
For `CCN(CC(=O)N[C@@H](CC(=O)O)C(=O)N[C@H](C(=O)O)C1CCCCC1)C(=O)CCCC1CCNCC1`, the IC50 in series [3] was found to be 0.032 µM.
As to `CCN(CC(=O)N[C@@H](CC(=O)O)C(=O)N[C@H](CC1CCCCC1)C(=O)O)C(=O)CCCC1CCNCC1`, the IC50 in [3] is 1.37 µM.
In series [3], `CCN(CC(=O)N[C@@H](CC(=O)O)C(=O)N[C@@H](CC1CCC2CCCCC2C1)C(=O)O)C(=O)CCCC1CCNCC1` (stereo partly specified) showed an IC50 of 0.096 µM.
In series [3], `CCN(CC(=O)N[C@@H](CC(=O)O)C(=O)N[C@H](C(=O)O)C(C)C)C(=O)CCCCCNC(=N)N` came in with an IC50 of 0.47 µM.
In the case of `CCN(CC(=O)N[C@@H](CC(=O)O)C(=O)N[C@@H](Cc1ccccc1)C(=O)O)C(=O)CCCC1CCNCC1`, the IC50 in series [3] was determined as 0.064 µM.
Turning to `CCN(CC(=O)N[C@@H](CC(=O)O)C(=O)N[C@@H](CC(C)(C)C)C(=O)O)C(=O)CCCC1CCNCC1`, the IC50 in series [3] is 0.082 µM; in [4] it was 0.072 µM.
Take `CCN(CC(=O)N[C@@H](CC(=O)O)C(=O)N[C@@H](CC1CCCC1)C(=O)O)C(=O)CCCC1CCNCC1`: in series [3], the IC50 came to 0.047 µM.
Take `CCN(CC(=O)N[C@@H](CC(=O)O)C(=O)N[C@@H](CC1CCCCCCC1)C(=O)O)C(=O)CCCC1CCNCC1`: the IC50 in series [3] is 0.078 µM.
For `CCN(CC(=O)N[C@@H](CC(=O)O)C(=O)N[C@@H](C(=O)O)C(C)C)C(=O)CCCC1CCNCC1`, the IC50 amounted to 0.72 µM in series [3] and 0.26 µM in [4].
Compound `CC(C)[C@H](NC(=O)[C@H](CC(=O)O)NC(=O)CNC(=O)[C@@H](N)CCCNC(=N)N)C(=O)O` (H-RGDV-OH) displayed an IC50 in [3] of 10 µM.
Turning to `CCN(CC(=O)N[C@@H](CC(=O)O)C(=O)N[C@@H](CCC1CCCCC1)C(=O)O)C(=O)CCCC1CCNCC1`, the IC50 in series [9] (huvec) was greater than 2500 µM; in series [10] (huvec), greater than 2400 µM; in series [3] it was 0.031 µM; in [11], 0.011 µM; in series [12] (huvec), 1930 µM.
`CCN(CC(=O)N[C@@H](CC(=O)O)C(=O)N[C@@H](CO)CC1CCCCC1)C(=O)CCCC1CCNCC1` had an IC50 in series [3] of 0.129 µM.
`CCN(CC(=O)N[C@@H](CC(=O)O)C(=O)N[C@@H](Cc1cccc2ccccc12)C(=O)O)C(=O)CCCC1CCNCC1`: the IC50 turned out to be 0.11 µM in [3] and 0.022 µM in series [11]. In addition, in series [13], the Activity was found to be 3.1 nmol/min/unit.
In [11], `CCN(CC(=O)N[C@@H](CC(=O)O)C(=O)N[C@@H](Cc1ccc2ccccc2c1)C(=O)O)C(=O)CCCC1CCNCC1` gave an IC50 of 0.022 µM.
As to `CCN(CC(=O)N[C@@H](CC(=O)O)C(=O)N[C@@H](CC1CCCC2CCCCC21)C(=O)O)C(=O)CCCC1CCNCC1` (stereo partly specified), the IC50 in [3] amounted to 0.019 µM; in [4] it was 0.011 µM.
For the compound `CC(C)[C@H](NC(=O)[C@H](CC(=O)O)NC(=O)CNC(=O)CCCC1CCNCC1)C(=O)O`, the figures for the inhibition in series [2] and in series [5] were 47% and 0%, respectively. For the same compound, in series [3], the IC50 came to 1.06 µM.
As to `CCN(CC(=O)N[C@@H](CC(=O)O)C(=O)N[C@@H](CC1CCCCC1)C(N)=O)C(=O)CCCC1CCNCC1`, the IC50 in [10] was greater than 2400 µM; in series [3], 0.097 µM; in series [11], 0.028 µM; in series [12], greater than 2350 µM.
Regarding `CCN(CC(=O)N[C@@H](CC(=O)O)C(=O)N[C@@H](CC1CCCCC1)C(=O)O)C(=O)CCCC1CCNCC1`, the IC50 in series [9] was greater than 1650 µM; in series [10] it was greater than 1750 µM; in series [3] it was 0.026 µM; in series [11] it was 0.017 µM; in [12], 1010 µM. In [13], this compound yielded an Activity of 0.6 nmol/min/unit.
Turning to `CCOC(=O)[C@H](CC1CCCCC1)NC(=O)[C@H](CC(=O)O)NC(=O)CN(CC)C(=O)CCCC1CCNCC1`, the values for the IC50 in series [3] and in series [4] were 0.064 µM and 0.016 µM, respectively.
In the case of `CCCC[C@H](NC(=O)[C@H](CC(=O)O)NC(=O)CN(CC)C(=O)CCCC1CCNCC1)C(=O)O`, the IC50 in [3] was found to be 0.13 µM; in series [4] it was 0.011 µM. The Activity in series [13] was determined as 7.4 nmol/min/unit.
Consider `CCN(CC(=O)N[C@@H](CC(=O)O)C(=O)N[C@@H](CC1CCCCCC1)C(=O)O)C(=O)CCCC1CCNCC1`, for which, in series [3], the midpoint of inhibition, the IC50, lay at 0.032 µM.
As for `CCN(CC(=O)N[C@@H](CC(=O)O)C(=O)NCCC1CCCCC1)C(=O)CCCC1CCNCC1`, the IC50 is 0.072 µM in series [3] and 0.01 µM in series [11].
